Data reported in ChEMBL document CHEMBL1141933 (J Med Chem, 2005).

How the values were obtained:
[1] = biological target: T1, Protein farnesyltransferase (PFT) (Plasmodium falciparum, UniProt Q5EI73+Q5EI74); test: Inhibition of biotinylated lamin B peptide farnesylation by Plasmodium falciparum farnesyltransferase; format: protein-complex assay
T1 sequence (Q5EI73 whole entry): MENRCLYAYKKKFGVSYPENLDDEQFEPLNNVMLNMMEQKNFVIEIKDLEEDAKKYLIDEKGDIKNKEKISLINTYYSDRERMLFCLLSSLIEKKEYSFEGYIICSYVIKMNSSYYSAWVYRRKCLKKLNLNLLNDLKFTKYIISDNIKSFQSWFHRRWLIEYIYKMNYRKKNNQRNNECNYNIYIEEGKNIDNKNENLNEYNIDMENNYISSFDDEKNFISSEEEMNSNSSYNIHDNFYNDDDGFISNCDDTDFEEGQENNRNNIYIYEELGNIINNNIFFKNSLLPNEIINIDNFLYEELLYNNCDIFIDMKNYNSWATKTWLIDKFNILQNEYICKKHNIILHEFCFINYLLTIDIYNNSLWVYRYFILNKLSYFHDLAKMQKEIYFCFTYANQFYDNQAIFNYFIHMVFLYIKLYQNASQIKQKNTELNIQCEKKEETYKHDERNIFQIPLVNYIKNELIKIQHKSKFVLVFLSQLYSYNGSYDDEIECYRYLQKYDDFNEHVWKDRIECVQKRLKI
T1 sequence (Q5EI74 whole entry): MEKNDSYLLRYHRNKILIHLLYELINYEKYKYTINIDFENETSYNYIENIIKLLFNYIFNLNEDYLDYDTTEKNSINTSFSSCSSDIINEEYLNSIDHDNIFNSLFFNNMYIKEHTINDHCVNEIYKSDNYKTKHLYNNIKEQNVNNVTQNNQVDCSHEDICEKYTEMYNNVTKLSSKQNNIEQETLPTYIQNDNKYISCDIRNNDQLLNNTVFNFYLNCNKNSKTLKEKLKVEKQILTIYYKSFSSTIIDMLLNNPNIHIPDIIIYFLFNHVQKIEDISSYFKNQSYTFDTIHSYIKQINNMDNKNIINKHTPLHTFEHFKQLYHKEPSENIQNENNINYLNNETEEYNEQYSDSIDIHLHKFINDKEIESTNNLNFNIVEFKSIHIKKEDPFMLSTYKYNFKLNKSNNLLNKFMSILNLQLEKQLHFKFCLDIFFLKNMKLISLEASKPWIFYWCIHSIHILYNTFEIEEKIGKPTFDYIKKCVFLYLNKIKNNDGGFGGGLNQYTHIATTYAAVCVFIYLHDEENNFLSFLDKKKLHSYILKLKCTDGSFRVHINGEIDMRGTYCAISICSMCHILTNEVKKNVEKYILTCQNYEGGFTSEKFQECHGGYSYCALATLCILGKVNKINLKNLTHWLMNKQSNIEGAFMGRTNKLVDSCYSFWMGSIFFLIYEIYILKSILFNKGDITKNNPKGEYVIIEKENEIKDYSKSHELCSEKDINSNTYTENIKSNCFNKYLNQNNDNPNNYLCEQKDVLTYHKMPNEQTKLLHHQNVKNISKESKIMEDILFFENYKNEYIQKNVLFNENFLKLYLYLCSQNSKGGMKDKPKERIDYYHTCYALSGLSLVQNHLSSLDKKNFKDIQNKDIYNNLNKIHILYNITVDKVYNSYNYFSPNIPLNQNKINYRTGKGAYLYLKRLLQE

[2] = system: Plasmodium falciparum; test: Effective dose against Plasmodium falciparum 3D7; format: functional; details: read-out: ED50 (the source's name)
Summary of the method: (§1)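 Asynchronous culture in human A+ erythrocytes at 0.5% parasitemia and 0.5% hematocrit, in RPMI-1640 with 20% heat-inactivated human A+ plasma. Compound added in DMSO; 48 h at 37 C under 5% CO2/5% O2/90% N2. [8-3H]hypoxanthine added for a further 24 h, then incorporation counted. Uninfected-RBC background subtracted; DMSO = 100% growth. ED50 by linear regression; ≥2 tests, mean.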

[3] = biological target: Protein farnesyltransferase (Rattus norvegicus, UniProt Q02293+Q04631); test: Inhibition of biotinylated lamin B peptide farnesylation by rat farnesyltransferase; format: protein-complex assay
[4] = system: Plasmodium falciparum; test: Effective dose against chloroquine-resistant, pyrimethamine-resistant, mefloquine-resistant Plasmodium falciparum Dd2; format: functional; details: read-out: ED50 (the source's name)
Summary of the method: (§2)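 Asynchronous blood-stage culture (0.5% parasitemia, 0.5% hematocrit) in RPMI-1640 with 20% heat-inactivated human A+ plasma, human A+ erythrocytes. Compound added from DMSO, 48 h at 37 C under 5% CO2/5% O2/90% N2. [8-3H]hypoxanthine then added for a further 24 h and uptake counted. Uninfected-RBC background subtracted; DMSO vehicle = 100% growth. ED50 by linear regression, mean of at least two runs.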

[5] = system: Plasmodium falciparum; test: Effective dose against chloroquine-resistant, pyrimethamine-resistant, mefloquine-sensitive Plasmodium falciparum W2; format: functional; details: read-out: ED50 (the source's name); summary of the method: as §2
[6] = system: Plasmodium falciparum; test: Effective dose against chloroquine-sensitive, pyrimethamine-sensitive, mefloquine-sensitive Plasmodium falciparum HB3; format: functional; details: read-out: ED50 (the source's name); summary of the method: as §1
[7] = system: Plasmodium falciparum; test: Effective dose against chloroquine-sensitive, pyrimethamine-sensitive, mefloquine-sensitive Plasmodium falciparum 3D7; format: functional; details: read-out: ED50 (the source's name); summary of the method: as §1
[8] = system: Plasmodium falciparum; test: Effective dose against chloroquine-resistant, pyrimethamine-resistant, mefloquine-sensitive Plasmodium falciparum K1; format: functional; details: read-out: ED50 (the source's name); summary of the method: as §2
[9] = system: Plasmodium falciparum; test: Effective dose against Plasmodium falciparum; format: functional; details: read-out: ED50 (the source's name)

Compound | IC50 [1] | EC50 [2] | IC50 [3] | EC50 [4] | EC50 [5] | EC50 [6] | EC50 [7] | EC50 [8] | EC50 [9]
Cn1cncc1CN1CC(N(CC(=O)NC(C)(C)C)S(=O)(=O)c2ccccn2)Cc2cc(C#N)ccc21 (configuration not stated) | 1.4 nM | 85 nM | 1.8 nM | – | – | – | – | – | –
O[C@H](c1cc(C(F)(F)F)nc2c(C(F)(F)F)cccc12)[C@@H]1CCCCN1 [MEFLOQUINE] | – | – | – | 100 nM | 9 nM | 29 nM | 24 nM | 10 nM | –
Cn1cncc1CN1CC(N(CC(=O)NC(C)(C)C)S(=O)(=O)Cc2ccc(F)cc2)Cc2cc(C#N)ccc21 (configuration not stated) | 42 nM | > 5000 nM | 7.6 nM | – | – | – | – | – | –
Cn1cncc1CN1CC(N(CC(=O)NC(C)(C)C)S(=O)(=O)c2ccncc2)Cc2cc(C#N)ccc21 (configuration not stated) | 1000 nM | > 5000 nM | 160 nM | – | – | – | – | – | –
Cn1cnc(S(=O)(=O)N(Cc2ccccc2)C2Cc3cc(C#N)ccc3N(Cc3cncn3C)C2)c1 (configuration not stated) | 0.6 nM | – | 1.2 nM | 8 nM | 14 nM | 10 nM | 5 nM | 9 nM | –
CSCC[C@H](NC(=O)c1ccc(CNCc2cnc[nH]2)cc1-c1ccccc1C)C(=O)OCc1ccccc1 | 1000 nM | – | – | – | – | – | – | – | 150 nM
Cn1cncc1C(O)(CN1CCC(C#N)=C(c2cccc3ccccc23)C1)c1ccc(C#N)cc1 (configuration not stated) | 9 nM | – | – | – | – | – | – | – | > 5000 nM
Cc1ccccc1CN(C1Cc2cc(C#N)ccc2N(Cc2cncn2C)C1)S(=O)(=O)c1cn(C)cn1 (configuration not stated) | 1.5 nM | 55 nM | 3.4 nM | – | – | – | – | – | –
CSCC[C@H](NC(=O)c1ccc(CNCc2c[nH]cn2)cc1-c1ccccc1C)C(=O)O | 15 nM | – | – | – | – | – | – | – | > 20000 nM
Cn1cncc1CN1CC(N(Cc2cc3nsnc3cc2Cl)S(=O)(=O)c2ccccn2)Cc2cc(C#N)ccc21 (configuration not stated) | 55 nM | 3000 nM | 10 nM | – | – | – | – | – | –
Cn1cncc1CN1CC(N(Cc2ccc3ccccc3c2Br)S(=O)(=O)c2ccccn2)Cc2cc(C#N)ccc21 (configuration not stated) | 165 nM | 2750 nM | 440 nM | – | – | – | – | – | –
Cn1cnc(S(=O)(=O)N(CC(=O)NC(C)(C)C)C2Cc3cc(C#N)ccc3N(Cc3cncn3C)C2)c1 (configuration not stated) | 1.2 nM | – | 1.5 nM | 4 nM | 8 nM | 7 nM | 5 nM | 7 nM | –
Cn1cnc(S(=O)(=O)N(Cc2ccc3ccccc3c2Br)C2Cc3cc(C#N)ccc3N(Cc3cncn3C)C2)c1 (configuration not stated) | 28 nM | 3000 nM | 1000 nM | – | – | – | – | – | –
CCN(CC)CCCC(C)Nc1ccnc2cc(Cl)ccc12 (configuration not stated) [CHLOROQUINE] | – | – | – | 78 nM | 125 nM | 5 nM | 8 nM | 200 nM | –
Cn1cncc1CN1CC(N(CC(=O)NC(C)(C)C)S(=O)(=O)c2nccn2C)Cc2cc(C#N)ccc21 (configuration not stated) | 8 nM | > 5000 nM | 5 nM | – | – | – | – | – | –
C=C(Br)CN(C1Cc2cc(C#N)ccc2N(Cc2cncn2C)C1)S(=O)(=O)c1cn(C)cn1 (configuration not stated) | 0.4 nM | – | 0.8 nM | 10 nM | 14 nM | 10 nM | 6 nM | 10 nM | –
CCSC[C@H](CC1CCCCC1)NCc1ccc(C(=O)N[C@@H](CCSC)C(=O)O)c(-c2ccccc2C)c1 | 5 nM | – | – | – | – | – | – | – | > 5000 nM
Cn1cnc(S(=O)(=O)N(CC2CCN(C(=O)OC(C)(C)C)CC2)C2Cc3cc(C#N)ccc3N(Cc3cncn3C)C2)c1 (configuration not stated) | 1.1 nM | 100 nM | 3.2 nM | – | – | – | – | – | –
Cc1onc(-c2ccccc2)c1CN(C1Cc2cc(C#N)ccc2N(Cc2cncn2C)C1)S(=O)(=O)c1ccccn1 (configuration not stated) | 0.8 nM | 113 nM | 3 nM | – | – | – | – | – | –
Cn1cncc1CN1CC(N(CC(=O)NC(C)(C)C)S(=O)(=O)c2cccnc2)Cc2cc(C#N)ccc21 (configuration not stated) | 25 nM | 2700 nM | 6 nM | – | – | – | – | – | –
N#Cc1ccc(Cn2cncc2CN[C@H]2CCN(Cc3cccc(Cl)c3)C2=O)cc1 | – | – | – | – | – | – | – | – | > 5000 nM
C=C(C)CN(C1Cc2cc(C#N)ccc2N(Cc2cncn2C)C1)S(=O)(=O)c1cn(C)cn1 (configuration not stated) | 0.6 nM | – | 0.7 nM | 10 nM | 21 nM | 12 nM | 7 nM | 15 nM | –
Cn1cncc1CN1CC(N(Cc2ccccn2)S(=O)(=O)c2ccccn2)Cc2cc(C#N)ccc21 (configuration not stated) | 2.8 nM | 51 nM | 3.8 nM | – | – | – | – | – | –
Cn1cncc1[C@@](N)(c1ccc(Cl)cc1)c1ccc2c(c1)c(-c1cccc(Cl)c1)cc(=O)n2C [TIPIFARNIB] | 7 nM | – | – | – | – | – | – | – | 3000 nM
NC(=O)N1CCC(CC(=O)N2CCC([C@H]3c4ncc(Br)cc4CCc4cc(Cl)cc(Br)c43)CC2)CC1 [LONAFARNIB] | > 250 nM | – | – | – | – | – | – | – | 3000 nM
Cn1cnc(S(=O)(=O)N(CC(=O)OC(C)(C)C)C2Cc3cc(C#N)ccc3N(Cc3cncn3C)C2)c1 (configuration not stated) | 0.9 nM | – | 1.2 nM | 6 nM | – | 7 nM | 5 nM | 20 nM | –
CCc1nc(N)nc(N)c1-c1ccc(Cl)cc1 [PYRIMETHAMINE] | – | – | – | 16000 nM | – | 2 nM | 39 nM | 25000 nM | –
